Experimental data taken from ChEMBL document CHEMBL1134279, “Synthesis, nicotinic acetylcholine receptor binding, and antinociceptive properties of 2-exo-2-(2'-substituted-3'-phenyl-5'-pyridinyl)-7-azabicyclo[2.2.1]heptanes. Novel nicotinic antagonist” (J Med Chem, 2001).
Activity calls are given as the source filed them. The calls are words filed in the database; no cut-off is given here.

Experiments:
[1] = Inhibition of [3H]epibatidine binding at the alpha beta nicotinic AChR in male rat cerebral cortex; assay type: tissue-based
[2] = species: Mus musculus; test: Compound was tested for inhibition of antinociceptive effect of nicotine in mice by tail-flick assay; NA=Inactive; assay type: functional, organism-based
In short: (§1)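 Antagonism was tested in male ICR mice given test agent sc, measuring blockade of nicotine-induced antinociception in tail-flick or hot-plate tests. Potency is expressed as AD50 in mg/kg with confidence limits.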

[3] = system: Mus musculus; test: Compound at 10 mg/Kg was tested for hypothermia in mice; assay type: functional
In short: (§2)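 Male ICR mice were dosed and body temperature or locomotor activity was recorded. Values are ED50 in mg/kg with confidence limits, or the effect (change in °C for temperature) at a single stated mg/kg dose.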

[4] = system: Mus musculus; test: Compound at 10 mg/Kg was tested for antinociception in mice by hotplate assay; assay type: functional
In short: (§3)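 Male ICR mice were given test agent and assessed for antinociception by tail-flick or hot-plate. Results are expressed as ED50 in mg/kg with confidence limits, or as percent effect at a single stated mg/kg dose.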

[5] = system: Mus musculus; test: Compound at 10 mg/Kg was tested for antinociception in mice by tail-flick assay; assay type: functional; in short: as §3
[6] = species: Mus musculus; test: Compound was tested for inhibition of antinociceptive effect of nicotine in mice by hotplate assay; NA=Inactive; assay type: functional, organism-based; in short: as §1
[7] = species: Mus musculus; test: Effective dose for hypomotility in mice was determined; assay type: functional; in short: as §2
[8] = system: Mus musculus; test: Compound at 15 mg/Kg was tested for antinociception in mice by hotplate assay; assay type: functional; in short: as §3
[9] = species: Mus musculus; test: Compound was tested to block the antinociceptive effect of nicotine in mice by hotplate assay; assay type: functional; in short: as §1
[10] = species: Mus musculus; test: Compound was tested to block the antinociceptive effect of nicotine in mice by tail-flick assay; assay type: functional; in short: as §1
[11] = system: Mus musculus; test: Compound at 15 mg/Kg was tested for antinociception in mice by tail-flick assay; assay type: functional; in short: as §3
[12] = species: Mus musculus; test: Effective dose for antinociception in mice was determined by tail-flick assay
[13] = species: Mus musculus; test: Effective dose for hypothermia in mice was determined
[14] = species: Mus musculus; test: Effective dose for antinociception in mice was determined by hotplate assay

| Structure (SMILES) | Ki [1] | Temperature [3] | Effect [8] | AD50 [9] | AD50 [10] | Effect [11] | other results |
| --- | --- | --- | --- | --- | --- | --- | --- |
| CN(C)c1ncc(C2CC3CCC2N3)cc1-c1ccccc1 (configuration not stated) | 57.5 nM | – | – | – | – | – | – |
| Nc1ncc(C2CC3CCC2N3)cc1-c1ccccc1 (configuration not stated) | 0.33 nM | -0.5 °C | – | – | – | – | AD50 [2]: inactive; Effect [4]: 15%; Effect [5]: 2%; AD50 [6]: inactive |
| Clc1ncc(C2CC3CCC2N3)cc1-c1ccccc1 (configuration not stated) | 0.021 nM | – | – | – | – | – | – |
| Nc1ccc(C2CC3CCC2N3)cn1 (configuration not stated) | 1.3 nM | – | – | – | – | – | – |
| Fc1ccc(C2CC3CCC2N3)cn1 (configuration not stated) | 0.027 nM | – | – | – | – | – | – |
| Fc1ncc(C2CC3CCC2N3)cc1-c1ccccc1 (racemic) | – | -0.5 °C | 4% | 1.2 mg/kg | 0.5 mg/kg | 3% | ED50 [7]: 4.7 mg/kg |
| Fc1ncc(C2CC3CCC2N3)cc1-c1ccccc1 (single isomer, unassigned; (+)) | 0.24 nM | -0.4 °C | 8% | 2.4 mg/kg | 1 mg/kg | 7% | – |
| Fc1ncc(C2CC3CCC2N3)cc1-c1ccccc1 (stereo in doubt; (-)-5a) | 0.26 nM | -0.8 °C | 10% | 0.7 mg/kg | 0.08 mg/kg | 5% | – |
| CN1CCC[C@H]1c1cccnc1 [NICOTINE] | – | – | – | – | – | – | ED50 [12]: 0.006 mg/kg; ED50 [7]: 0.5 mg/kg; ED50 [13]: 0.004 mg/kg; ED50 [14]: 0.004 mg/kg |
